Calls of active or inactive are those of the source. The rule behind the calls is not given here.
Key:
Hep 3B2 [1] = experiment: Cytotoxicity against human Hep3B cells assessed as reduction in cell viability at 1 to 20 uM incubated for 3 hrs followed by incubation in compound free medium for 21 hrs under dark condition by MTT assay; type: functional, cell-based
[2] = Induction of singlet oxygen production in 90% H2O/CH3CN mixture upon irradiation of 365 nanometer light assessed as oxygenation of 1,5-DHN by UV-Visible spectroscopic method; type: functional
Method in brief: (§1)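 Singlet oxygen generation was followed by oxygenation of 1,5-dihydroxynaphthalene to juglone. Sensitizer solutions were irradiated in quartz cuvettes with 365 nm light.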

[3] = Induction of singlet oxygen production in H2O upon irradiation of 365 nanometer light assessed as oxygenation of 1,5-DHN by measuring quantum yield at 33 uM by UV-Visible spectroscopic method; type: functional; method in brief: as §1
HUVEC [4] = experiment: Cytotoxicity against HUVEC assessed as reduction in cell viability at 1 to 20 uM incubated for 3 hrs followed by incubation in compound free medium for 21 hrs under dark condition by MTT assay; type: functional, cell-based; details: Homo sapiens
[5] = Dark toxicity in human Hep3B cells assessed as cell damage at 20 uM after 1 hr by propidium iodide/Hoechst 33342 staining based static cytometry coupled fluorescence microscopic method (reference value: 1.25%); details: hep 3b2, 1 h
[6] = Induction of singlet oxygen production in CH3CN upon irradiation of 365 nanometer light assessed as oxygenation of 1,5-DHN by measuring quantum yield at 33 uM by UV-Visible spectroscopic method; type: functional; method in brief: as §1
[7] = Self-aggregating property assessed as diameter of nanostructure by DLS method; type: physicochemical
HUVEC [8] = experiment: Cytotoxicity against HUVEC assessed as reduction in cell viability at 1 to 20 uM after 3 hrs under dark condition by MTT assay; type: functional, cell-based; details: Homo sapiens
Hep 3B2 [9] = experiment: Photocytotoxicity in human Hep3B cells assessed as cell damage at 20 uM preincubated for 1 hr followed by 365 nanometer UV light irradiation for 3 mins by propidium iodide/Hoechst 33342 staining based static cytometry coupled fluorescence microscopic method (reference value: 1.25%); type: functional
Method in brief: (§2)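 Hep3B cells exposed to photosensitizer for 1 h, then irradiated at 365 nm for 3 min. PI-positive cells were quantified by fluorescence microscopy coupled with static cytometry and expressed as percentage of cells, with untreated cells as reference.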

[10] = Induction of singlet oxygen production in 50% H2O/CH3CN mixture upon irradiation of 365 nanometer light assessed as oxygenation of 1,5-DHN by UV-Visible spectroscopic method; type: functional; method in brief: as §1
Hep 3B2 [11] = experiment: Photocytotoxicity in human Hep3B cells assessed as cell damage at 10 uM preincubated for 1 hr followed by 365 nanometer UV light irradiation for 3 mins by propidium iodide staining based confocal fluorescence laser scanning microscopic method; type: functional
Method in brief: (§3)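 Hep3B cells, 30.000 cells/well, exposed to photosensitizer ([…] as printed) for 1 h, then irradiated with a 365 nm UV lamp, 6 W, for 3 min. Damaged or dead cells stained with propidium iodide (1 mM as printed) and imaged by confocal laser scanning microscopy, ex 488 nm, em 500–700 nm. Irradiated control wells received no photosensitizer.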

Hep 3B2 [12] = experiment: Cytotoxicity against human Hep3B cells assessed as reduction in cell viability at 1 to 20 uM after 24 hrs under dark condition by MTT assay; type: functional, cell-based
[13] = Self-aggregating property assessed as diameter of nanostructure by scanning electron microscopic method; type: physicochemical
HUVEC [14] = experiment: Cytotoxicity against HUVEC assessed as cell viability at 1 to 20 uM after 3 hrs under dark condition by MTT assay relative to control; type: functional, Homo sapiens
Hep 3B2 [15] = experiment: Photocytotoxicity in human Hep3B cells assessed as cell damage preincubated for 1 hr followed by 365 nanometer UV light irradiation for 3 mins by propidium iodide/Hoechst 33342 staining based static cytometry coupled fluorescence microscopic method; type: functional; method in brief: as §2
[16] = Drug uptake in human Hep3B cell lysosome at 10 uM after 1 hr by Draq5 staining based bright field microscopic method; type: ADME, subcellular; details: hep 3b2, 1 h
[17] = Drug uptake in human Hep3B cell mitochondria at 10 uM after 1 hr by Draq5 staining based bright field microscopic method; type: ADME; details: hep 3b2, 1 h
Hep 3B2 [18] = experiment: Cytotoxicity against human Hep3B cells assessed as reduction in cell viability after 3 hrs under dark condition by MTT assay; type: functional, cell-based
Hep 3B2 [19] = experiment: Photocytotoxicity in human Hep3B cells assessed as cell damage preincubated for 1 hr followed by 365 nanometer UV light irradiation for 3 mins by propidium iodide staining based confocal fluorescence laser scanning microscopic method; type: functional; method in brief: as §3
[20] = Self-aggregating property assessed as diameter of nanostructure by transmission electron microscopic method; type: physicochemical
[21] = Drug uptake in human Hep3B cell endoplasmic reticulum at 10 uM after 1 hr by Draq5 staining based bright field microscopic method; type: ADME, subcellular; details: hep 3b2, 1 h
HUVEC [22] = experiment: Cytotoxicity against HUVEC assessed as reduction in cell viability after 3 hrs under dark condition by MTT assay; type: functional, cell-based; details: Homo sapiens
HUVEC [23] = experiment: Cytotoxicity against HUVEC assessed as cell viability at 1 to 20 uM after 24 hrs under dark condition by MTT assay relative to control; type: functional, Homo sapiens
[24] = Drug uptake in human Hep3B cell nuclear membrane at 10 uM after 1 hr by Draq5 staining based bright field microscopic method; type: ADME, cell membranes; details: hep 3b2, 1 h

For `CCCNC(=O)[C@@H](NC(=O)c1c2ccccc2nc2ccccc12)C(C)C`, the Activity (Hep 3B2 [1]) was “inactive”, the Activity [2] was “Active” and the Activity [3] was 0.263. The Activity (HUVEC [4]) was “inactive”, the Activity [5] was 3.38% and the Activity [6] was 0.97. The Activity [7] was “Not Active”, the Activity (HUVEC [8]) was “inactive” and the Activity (Hep 3B2 [9]) was 8.7%. For the same molecule, the Activity [10] was “Active”, the Activity (Hep 3B2 [11]) was “Active” and the Activity (Hep 3B2 [12]) was “inactive”.

For `CC(C)[C@H](NC(=O)c1c2ccccc2nc2ccccc12)C(=O)NCCCCCCCCNC(=O)[C@@H](NC(=O)c1c2ccccc2nc2ccccc12)C(C)C`, the Activity (Hep 3B2 [1]) was “inactive”, the Activity [13] was 93 nm and the Activity [2] was “inactive”. For the same molecule, the Activity (HUVEC [14]) was 46%, the Activity [3] was 0.01 and the Activity (HUVEC [4]) was “inactive”. The Activity (Hep 3B2 [15]) was “inactive”, the Activity [6] was 0.96 and the Drug uptake [16] was “Not Active”. For the same molecule, the Drug uptake [17] was “Not Active”, the Activity (Hep 3B2 [18]) was “Dose-dependent effect” and the IC50 (Hep 3B2 [18]) was 29.5 µM. For the same molecule, the Activity [7] was 122 nm, the Activity (Hep 3B2 [19]) was “inactive” and the Activity [20] was 135 nm. For the same molecule, the Drug uptake [21] was “Not Active”, the Activity (HUVEC [22]) was “Dose-dependent effect” and the IC50 (HUVEC [22]) was 18.6 µM. The Activity (HUVEC [23]) was 27%, the Activity [10] was “inactive” and the Drug uptake [24] was “Active”. For the same molecule, the Activity (Hep 3B2 [12]) was “Active”.

— ChEMBL document CHEMBL4219076, “Synthesis, spectroscopic studies and biological evaluation of acridine derivatives: The role of aggregation on the photodynamic efficiency” (Bioorg Med Chem Lett, 2018)
